ChEMBL document CHEMBL1129972 (J Med Chem, 1997)
Bridge positions count the residues as written; N and C are the ends. Square brackets hold non-standard residues; d marks the D form. Peptide text beside a SMILES is read from it. Pen = CC(C)(S)[C@H](N)C(=O)O; hCys = N[C@@H](CCS)C(=O)O

How the values were obtained:
[1] = molecular target: T1, Angiotensin II receptor (AT-1) type-1 (Rattus norvegicus, UniProt P29089+P25095); assay: Inhibitory concentration against [125 I]Ang II binding to rat pituitary membranes Angiotensin II receptor type 1 without 0.2% bovine serum albumin
T1 sequence (P29089 whole entry): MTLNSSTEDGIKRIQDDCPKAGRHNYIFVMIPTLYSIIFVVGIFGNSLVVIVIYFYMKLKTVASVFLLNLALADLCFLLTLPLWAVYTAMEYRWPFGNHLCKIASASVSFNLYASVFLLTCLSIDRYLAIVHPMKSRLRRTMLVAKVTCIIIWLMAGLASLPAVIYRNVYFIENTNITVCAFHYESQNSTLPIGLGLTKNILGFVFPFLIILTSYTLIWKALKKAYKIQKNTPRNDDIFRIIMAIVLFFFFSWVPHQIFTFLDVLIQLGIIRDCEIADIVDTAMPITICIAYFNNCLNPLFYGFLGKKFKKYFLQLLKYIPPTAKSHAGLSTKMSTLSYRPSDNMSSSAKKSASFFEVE
T1 sequence (P25095 whole entry): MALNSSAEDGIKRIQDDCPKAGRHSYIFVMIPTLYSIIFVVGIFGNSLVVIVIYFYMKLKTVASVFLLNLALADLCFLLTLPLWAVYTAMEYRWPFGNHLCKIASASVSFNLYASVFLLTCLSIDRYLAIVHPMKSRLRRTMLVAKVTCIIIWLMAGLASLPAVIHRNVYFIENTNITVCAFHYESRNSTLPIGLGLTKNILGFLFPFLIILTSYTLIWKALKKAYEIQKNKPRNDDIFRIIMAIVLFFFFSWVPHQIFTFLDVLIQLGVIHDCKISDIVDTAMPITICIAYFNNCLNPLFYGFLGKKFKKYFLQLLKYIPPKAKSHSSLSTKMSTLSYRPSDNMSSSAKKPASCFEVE

Oryctolagus cuniculus [2] = species on record: Oryctolagus cuniculus; assay: Contractile activity in isolated rabbit aortic rings; type: functional, Aorta
Outline: (§1)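 Thoracic aortic rings (2 mm) from male New Zealand white rabbits (2.5–3.5 kg, pentobarbitone-anesthetized) in Krebs' bicarbonate buffer, 38.5 °C, pH 7.4, 95% O2/5% CO2; isometric tension, 2 g resting, ~90 min equilibration with one 300 nM Ang II challenge. Control cumulative Ang II curve (3×10^-10–10^-7 M), then cumulative test-compound curve 3×10^-10–10^-5 M; response as % of control Ang II maximum.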

[3] = molecular target: T1, Angiotensin II receptor (AT-1) type-1; assay: Inhibitory concentration against specific binding of [125 I]Ang II to rat pituitary membranes (Angiotensin II receptor, type 1) in presence of 0.2% bovine serum albumin; type: cell membranes, Membrane
Oryctolagus cuniculus [4] = species on record: Oryctolagus cuniculus; assay: Concentration which produces 50% of maximal contractile response at rabbit aorta strips; type: functional; outline: as §1

SMILES	IC50 [1]	IC50 [3]	EC50 (Oryctolagus cuniculus [4])	pD2 (Oryctolagus cuniculus [2])
CC[C@H](C)[C@@H](C(=O)N[C@@H](Cc1c[nH]cn1)C(=O)N1CCC[C@H]1C(=O)N[C@@H](Cc1ccccc1)C(=O)O)N1CCC(CNC(=O)[C@H](CCCN=C(N)N)NC(=O)[C@@H](N)CC(=O)O)=C[C@H](Cc2ccc(O)cc2)C1=O	2 nM	–	–	–
CC[C@H](C)[C@@H](C(=O)N[C@@H](Cc1c[nH]cn1)C(=O)N1CCC[C@H]1C(=O)N[C@@H](Cc1ccccc1)C(=O)O)N1Cc2cc(NC(=O)[C@H](CCCN=C(N)N)NC(=O)[C@@H](N)CC(=O)O)ccc2[C@H](Cc2ccc(O)cc2)C1=O	> 100000 nM	–	–	–
CC[C@H](C)[C@H](NC(=O)[C@H](Cc1ccc(O)cc1)NC(=O)[C@@H](NC(=O)[C@H](CCCNC(=N)N)NC(=O)[C@@H](N)CC(=O)O)C(C)C)C(=O)N[C@@H](Cc1cnc[nH]1)C(=O)N1CCC[C@H]1C(=O)N[C@@H](Cc1ccccc1)C(=O)O [ANGIOTENSIN II]	–	–	2.6 nM	–
CC[C@H](C)[C@@H](C(=O)N[C@@H](Cc1cnc[nH]1)C(=O)N1CCC[C@H]1C(=O)N[C@@H](Cc1ccccc1)C(=O)O)N1Cc2cc(NC(=O)[C@H](CCCN=C(N)N)NC(=O)[C@@H](N)CC(=O)O)ccc2[C@@H](Cc2ccc(O)cc2)C1=O	> 100000 nM	–	–	–
CC[C@H](C)[C@@H](C(=O)N[C@@H](Cc1c[nH]cn1)C(=O)N1CCC[C@H]1C(=O)N[C@@H](Cc1ccccc1)C(=O)O)N1CCC(CNC(=O)[C@H](CCCN=C(N)N)NC(=O)[C@@H](N)CC(=O)O)=C[C@@H](Cc2ccc(O)cc2)C1=O	2.8 nM	–	830 nM	–

Second part, led by results:

IC50 [1]	IC50 [3]	EC50 (Oryctolagus cuniculus [4])	SMILES	pD2 (Oryctolagus cuniculus [2])
1.7 nM	15.4 nM	–	NC(N)=NCCC[C@H](NC(=O)[C@@H](N)CC(=O)O)C(=O)N[C@H]1CCSSCC[C@@H](C(=O)N[C@@H](Cc2c[nH]cn2)C(=O)N2CCC[C@H]2C(=O)N[C@@H](Cc2ccccc2)C(=O)O)NC(=O)[C@H](Cc2ccc(O)cc2)NC1=O (H-DR[hCys]Y[hCys]HPF-OH; disulfide 3-5)	8.48
2.9 nM	28 nM	–	NC(N)=NCCC[C@H](NC(=O)[C@@H](N)CC(=O)O)C(=O)N[C@H]1CSSC[C@@H](C(=O)N[C@@H](Cc2c[nH]cn2)C(=O)N2CCC[C@H]2C(=O)N[C@@H](Cc2ccccc2)C(=O)O)NC(=O)[C@H](Cc2ccc(O)cc2)NC1=O (H-DRCYCHPF-OH; disulfide 3-5)	–
0.9 nM	3.8 nM	217 nM	CC1(C)SSC(C)(C)[C@@H](C(=O)N[C@@H](Cc2c[nH]cn2)C(=O)N2CCC[C@H]2C(=O)N[C@@H](Cc2ccccc2)C(=O)O)NC(=O)[C@H](Cc2ccc(O)cc2)NC(=O)[C@H]1NC(=O)[C@H](CCCN=C(N)N)NC(=O)[C@@H](N)CC(=O)O (H-DR[Pen]Y[Pen]HPF-OH; disulfide 3-5)	–
